Measured values: ChEMBL document CHEMBL2157924, “Cyclobutane derivatives as novel nonpeptidic small molecule agonists of glucagon-like peptide-1 receptor” (J Med Chem, 2012)
pEC50, pIC50: −log10 of the molar value. Activity calls are given as the source filed them. No cut-off for these calls is given here.

Assays:
[1] = target: Glucagon receptor (Homo sapiens) (UniProt P47871); assay: Agonist activity at human glucagon receptor expressed in HEK293 cells assessed as stimulation of cAMP levels incubated for 6 hrs by multiple response element/cAMP response element (MRE/CRE)-driven reporter gene assay; format: functional, cell-based
Outline: (§1)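 HEK293 cells transiently cotransfected with human GLP-2 receptor or glucagon receptor expression vector plus a luciferase reporter carrying three copies of multiple response element and one cAMP response element. Luciferase activity at different compound concentrations was expressed relative to the respective native peptide (GLP-2 or glucagon, 100%). Mean ± SEM of triplicate experiments.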

[2] = target: T1, Glucagon-like peptide 1 receptor (Rattus norvegicus, UniProt P32301); assay: Agonist activity at rat GLP1R expressed in HEK293 cells assessed as stimulation of cAMP levels incubated for 6 hrs by multiple response element/cAMP response element (MRE/CRE)-driven reporter gene assay; format: functional, cell-based
T1 sequence (P32301 whole entry): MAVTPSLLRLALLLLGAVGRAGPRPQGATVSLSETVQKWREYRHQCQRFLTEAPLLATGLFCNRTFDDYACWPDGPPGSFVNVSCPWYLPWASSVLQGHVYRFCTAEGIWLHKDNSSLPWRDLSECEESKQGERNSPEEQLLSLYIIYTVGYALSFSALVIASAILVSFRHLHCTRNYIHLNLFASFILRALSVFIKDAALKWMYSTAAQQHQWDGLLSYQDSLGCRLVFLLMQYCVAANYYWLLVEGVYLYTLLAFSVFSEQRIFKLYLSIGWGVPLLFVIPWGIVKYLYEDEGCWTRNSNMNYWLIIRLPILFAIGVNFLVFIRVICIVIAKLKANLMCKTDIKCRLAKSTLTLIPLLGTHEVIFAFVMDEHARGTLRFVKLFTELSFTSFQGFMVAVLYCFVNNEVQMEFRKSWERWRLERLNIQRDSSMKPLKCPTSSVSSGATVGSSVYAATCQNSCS
Outline: (§2)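 Stable HEK293 line co-expressing rat GLP-1R (pCMV-Tag2B) and a luciferase reporter with 3× MRE plus 1× CRE, seeded at 40000 cells/well and cultured overnight. Compounds in DMSO or GLP-1(7−37) were added for 6 h, then cells were lysed and luciferase read (Steady-Glo). The 10 nM GLP-1 maximum was taken as 100%. Mean ± SEM of two independent experiments; some values come from a single run.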

[3] = target: T1, Glucagon-like peptide 1 receptor; assay: Inhibition of [125I]GLP1 (7-36) amide binding to rat GLP1R expressed in HEK293 cells; format: cell-based
Outline: (§3)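 Membranes (17 μg protein) from HEK293 cells stably expressing rat GLP-1R were preincubated 5 h at 4 °C with FlashBlue beads (150 μg). Then 40 pM [125I]GLP-1(7−36) amide or [125I]Exendin(9−39) was added with aprotinin 2 μg/mL, leupeptin 100 μM and test compound at varied concentrations. Incubated overnight at 4 °C, then bound radioactivity counted. Mean ± SEM of two independent experiments.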

[4] = target: T2, Glucagon-like peptide 1 receptor (Rattus norvegicus) (UniProt P32301); assay: Agonist activity at rat GLP1R expressed in HEK293 cells assessed as stimulation of cAMP levels incubated for 6 hrs by multiple response element/cAMP response element (MRE/CRE)-driven reporter gene assay relative to 10 nM GLP1; format: functional, cell-based; outline: as §2
T2 sequence (whole entry): T1 sequence (P32301 whole entry)

Mus musculus [5] = assay: Inhibition of acute food intake in intraperitoneally dosed C57BL/6J mouse measured 6 hrs post dose; format: functional, organism-based
Outline: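 Male C57BL/6J mice (6 weeks, 18−20 g) fasted overnight and given a single ip dose of 0.1, 0.3, 1 or 3 mg or vehicle (1% DMSO, 20% PEG400 in saline). Mice housed singly with a preweighed food pellet, reweighed every 15 or 30 min for 6 h to give cumulative intake. n ≥ 6 per group; mean ± SEM.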

Mus musculus [6] = assay: Reduction of body weight in C57BL/6J mouse diet-induced obesity model dosed intraperitoneally 3 times per week for 28 days by chronic weight loss study; format: functional, organism-based
Outline: (§4)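 Male C57BL/6J mice (8 weeks at start, 18−20 g) kept on high-fat diet (60% fat) for 12 weeks, then randomised by body weight to groups of n = 8−9. Dosed ip Monday/Wednesday/Friday for 28 days with 0, 0.3, 1 or 3 mg in 1% DMSO/20% PEG400/saline, pH 7.4. Body weight recorded daily; a standard-chow group (n = 8) served as reference.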

[7] = target: T2, Glucagon-like peptide 1 receptor (Rattus norvegicus); assay: Inhibition of [125I]GLP1 (7-36) amide binding to rat GLP1R expressed in HEK293 cells relative to untreated control; format: cell-based; design: concentration or dose not given beside the values; details: concentration not given here; outline: as §3
[8] = target: T2, Glucagon-like peptide 1 receptor (Rattus norvegicus); assay: Inhibition of [125I]Exendin (9-39) binding to rat GLP1R expressed in HEK293 cells; format: cell-based; design: concentration or dose not given beside the values; details: concentration not given here; outline: as §3
[9] = target: T3, Glucagon-like peptide 2 receptor (Homo sapiens) (UniProt O95838); assay: Agonist activity at human GLP2R expressed in HEK293 cells assessed as stimulation of cAMP levels incubated for 6 hrs by multiple response element/cAMP response element (MRE/CRE)-driven reporter gene assay; format: functional, cell-based; outline: as §1
T3 sequence (whole entry): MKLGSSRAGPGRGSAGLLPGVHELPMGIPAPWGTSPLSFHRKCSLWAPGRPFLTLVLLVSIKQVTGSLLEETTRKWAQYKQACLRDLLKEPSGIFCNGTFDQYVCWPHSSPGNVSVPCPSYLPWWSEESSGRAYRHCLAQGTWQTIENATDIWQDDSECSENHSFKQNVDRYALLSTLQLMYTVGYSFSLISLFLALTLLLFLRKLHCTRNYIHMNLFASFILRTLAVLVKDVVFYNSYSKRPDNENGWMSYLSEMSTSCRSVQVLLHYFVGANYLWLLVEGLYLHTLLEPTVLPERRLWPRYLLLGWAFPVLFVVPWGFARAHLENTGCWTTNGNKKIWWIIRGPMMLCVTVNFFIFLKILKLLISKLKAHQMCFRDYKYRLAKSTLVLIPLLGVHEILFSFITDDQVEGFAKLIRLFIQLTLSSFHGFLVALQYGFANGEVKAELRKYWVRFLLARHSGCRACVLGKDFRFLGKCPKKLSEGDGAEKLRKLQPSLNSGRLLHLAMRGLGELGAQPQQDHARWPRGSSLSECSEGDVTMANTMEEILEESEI

Mus musculus [10] = assay: Reduction of body weight in C57BL/6J mouse diet-induced obesity model at 3 mg, ip dosed 3 times per week for 28 days by chronic weight loss study; format: functional, organism-based; outline: as §4

Sequence of Glucagon receptor (Homo sapiens) (P47871 whole entry): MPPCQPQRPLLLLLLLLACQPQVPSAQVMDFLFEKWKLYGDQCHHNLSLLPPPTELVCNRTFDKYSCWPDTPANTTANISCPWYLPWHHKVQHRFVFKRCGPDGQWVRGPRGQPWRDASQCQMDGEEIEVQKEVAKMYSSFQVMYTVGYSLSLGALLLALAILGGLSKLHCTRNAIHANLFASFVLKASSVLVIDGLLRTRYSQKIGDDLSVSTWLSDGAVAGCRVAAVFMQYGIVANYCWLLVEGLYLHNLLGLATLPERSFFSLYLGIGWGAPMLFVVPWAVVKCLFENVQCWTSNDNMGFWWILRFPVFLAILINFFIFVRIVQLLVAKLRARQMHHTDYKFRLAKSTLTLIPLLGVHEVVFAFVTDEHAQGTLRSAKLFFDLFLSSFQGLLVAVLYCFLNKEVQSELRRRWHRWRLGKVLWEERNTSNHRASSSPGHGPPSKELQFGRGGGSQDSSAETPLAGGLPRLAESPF

| pEC50 [2] | pIC50 [3] | Efficacy [4] | inhibition [7] | inhibition [8] | Activity [9] | Compound | Activity [1] | inhibition (Mus musculus [5]) | Activity (Mus musculus [6]) | Activity (Mus musculus [10]) |
| --- | --- | --- | --- | --- | --- | --- | --- | --- | --- | --- |
|  |  |  |  |  |  | GLUCAGON | Active |  |  |  |
| 6.69 | 6.52 | 73.6% | 58.2% | 49.7% |  | COc1cc([C@H]2[C@](NC(=O)c3ccc(NC(=O)C(C)C)cc3)(C(=O)O)[C@@H](c3ccc(OC(=O)c4cccs4)c(OC)c3)[C@]2(NC(=O)c2ccc(NC(=O)C(C)C)cc2)C(=O)O)ccc1OC(=O)c1cccs1 |  | Active | Dose-dependent effect |  |
|  |  |  |  |  | Active | CC[C@H](C)[C@H](NC(=O)[C@H](Cc1ccccc1)NC(=O)[C@H](CC(=O)O)NC(=O)[C@H](CCCNC(=N)N)NC(=O)[C@H](C)NC(=O)[C@H](C)NC(=O)[C@H](CC(C)C)NC(=O)[C@H](CC(N)=O)NC(=O)[C@H](CC(=O)O)NC(=O)[C@H](CC(C)C)NC(=O)[C@@H](NC(=O)[C@@H](NC(=O)[C@H](CC(N)=O)NC(=O)[C@H](CCSC)NC(=O)[C@H](CCC(=O)O)NC(=O)[C@H](CC(=O)O)NC(=O)[C@H](CO)NC(=O)[C@H](Cc1ccccc1)NC(=O)[C@H](CO)NC(=O)CNC(=O)[C@H](CC(=O)O)NC(=O)[C@H](C)NC(=O)[C@@H](N)Cc1cnc[nH]1)[C@@H](C)O)[C@@H](C)CC)C(=O)N[C@@H](CC(N)=O)C(=O)N[C@@H](Cc1c[nH]c2ccccc12)C(=O)N[C@@H](CC(C)C)C(=O)N[C@H](C(=O)N[C@@H](CCC(N)=O)C(=O)N[C@H](C(=O)N[C@@H](CCCCN)C(=O)N[C@H](C(=O)N[C@H](C(=O)N[C@@H](CC(=O)O)C(=O)N[C@@H](CCCNC(=N)N)C(=O)O)[C@@H](C)O)[C@@H](C)CC)[C@@H](C)O)[C@@H](C)CC |  |  |  |  |
|  |  | 96.7% | 87.2% | 63.1% | inactive | COc1cc([C@H]2[C@](NC(=O)c3ccc(NC(=O)OC(C)(C)C)cc3)(C(=O)O)[C@@H](c3ccc(OC(=O)c4cccs4)c(OC)c3)[C@]2(NC(=O)c2ccc(NC(=O)OC(C)(C)C)cc2)C(=O)O)ccc1OC(=O)c1cccs1 (stereo in doubt; 3) | inactive |  |  | Active |
| 10.05 | 9.00 | 100% | 100% | 97% | inactive | CC[C@H](C)[C@H](NC(=O)[C@H](Cc1ccccc1)NC(=O)[C@H](CCC(=O)O)NC(=O)[C@H](CCCCN)NC(=O)[C@H](C)NC(=O)[C@H](C)NC(=O)[C@H](CCC(N)=O)NC(=O)CNC(=O)[C@H](CCC(=O)O)NC(=O)[C@H](CC(C)C)NC(=O)[C@H](Cc1ccc(O)cc1)NC(=O)[C@H](CO)NC(=O)[C@H](CO)NC(=O)[C@@H](NC(=O)[C@H](CC(=O)O)NC(=O)[C@H](CO)NC(=O)[C@@H](NC(=O)[C@H](Cc1ccccc1)NC(=O)[C@@H](NC(=O)CNC(=O)[C@H](CCC(=O)O)NC(=O)[C@H](C)NC(=O)[C@H](Cc1cnc[nH]1)NC(=O)[C@H](CCCNC(=N)N)NC(=O)[C@H](CCC(=O)O)NC(=O)[C@H](Cc1ccccc1)NC(=O)[C@H](CCC(=O)O)NC(=O)[C@H](CC(=O)O)NC(=O)[C@@H](N)Cc1cnc[nH]1)[C@@H](C)O)[C@@H](C)O)C(C)C)C(=O)N[C@@H](C)C(=O)N[C@@H](Cc1c[nH]c2ccccc12)C(=O)N[C@@H](CC(C)C)C(=O)N[C@H](C(=O)N[C@@H](CCCCN)C(=O)NCC(=O)N[C@@H](CCCNC(=N)N)C(=O)NCC(=O)O)C(C)C |  |  |  |  |
| < 4.70 | < 4.70 | < 15% | < 15% | < 15% |  | CC(C)(C)OC(=O)Nc1ccc(C(=O)N[C@]2(C(=O)O)[C@H](c3cccc(OCc4ccccc4)c3)[C@@](NC(=O)c3ccc(NC(=O)OC(C)(C)C)cc3)(C(=O)O)[C@@H]2c2cccc(OCc3ccccc3)c2)cc1 |  |  |  |  |
| 5.04 | 5.85 | 68% | 72.7% | 70.1% |  | CNC(=S)Nc1ccc(C(=O)N[C@]2(C(=O)O)[C@H](c3ccc(OC(=O)c4cccs4)c(OC)c3)[C@@](NC(=O)c3ccc(NC(=S)NC)cc3)(C(=O)O)[C@@H]2c2ccc(OC(=O)c3cccs3)c(OC)c2)cc1 |  |  |  |  |
